According to publication PMC3295204 (Journal of Medicinal Chemistry, 2012):

What was measured:
[1] = tested on: PC-3 cells; experiment: Cell viability; format: cell-based, human; conditions: PC-3, 50 μM, 24 h
[2] = Cell viability; format: cell-based; conditions: human, PWR-1E cells (normal prostatic epithelia cell line)
[3] = Cell viability; format: cell-based; conditions: human, LNCaP cells (androgen-dependent prostate cancer cell line)
[4] = Cell viability; format: cell-based, human; conditions: human, PC-3 cells (androgen-independent prostate cancer cell line)
[5] = target: T1, progesterone receptor (PR) (Homo sapiens, UniProt P06401); experiment: TR-FRET SRC1-4 coactivator displacement from progesterone-PR complex; format: biochemical; conditions: AR vs PR
T1 sequence (P06401 679-933 limits assumed): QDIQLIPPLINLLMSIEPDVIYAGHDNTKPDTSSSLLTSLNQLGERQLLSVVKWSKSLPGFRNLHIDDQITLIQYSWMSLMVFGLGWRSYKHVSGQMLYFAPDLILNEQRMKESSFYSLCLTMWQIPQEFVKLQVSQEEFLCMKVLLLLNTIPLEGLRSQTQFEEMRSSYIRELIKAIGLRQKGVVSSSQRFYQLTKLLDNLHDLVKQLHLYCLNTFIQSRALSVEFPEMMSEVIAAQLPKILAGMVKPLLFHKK
In short: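 TR-FRET coactivator-recruitment assay with LBD and Tb anti-GST antibody. Agonist was set at its EC80 from a prior agonist-mode run: DHT for AR-LBD (test compound 100 μM–45 nM), progesterone for PR (100–1 μM). Buffer had 1% DMSO, 5 mM DTT and 0.01% Triton X-100; incubation was 2–4 h at RT in the dark. […] Two experiments in triplicate.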

[6] = tested on: LNCaP cells; experiment: Hormone-dependent cell proliferation in androgen-deprived LNCaP cells; format: cell-based, human
In short: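 LNCaP cells were androgen-deprived for 48 h in phenol red-free RPMI with 10% charcoal-stripped FBS. They were seeded at 2 × 10^4 cells/mL in triplicate and treated with test compound ± 0.1 nM DHT (0.1% DMSO final), with a vehicle control. Media and treatments were renewed every second day after two PBS washes. Proliferation was read by AlamarBlue at 5 days. Two independent experiments, SEM n = 6.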

[7] = tested on: PSA secretion (AR signaling) in LNCaP cells; experiment: Secreted PSA ELISA in LNCaP cells; format: cell-based, human
In short: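 Media were renewed every second day, and supernatants collected at day 5 for human PSA sandwich ELISA: sample 2 h at RT, HRP-conjugate antibody 2 h at RT, TMB 30 min, then 2 N H2SO4 stop. OD 450 minus 540 nm was interpolated from a standard curve. Two experiments, SEM n = 4.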

Compound	cell viability [1]	viability at 24 h, 50 µM [2]	viability at 24 h, 50 µM [3]	viability at 24 h, 50 µM [4]	binding selectivity for AR over PR [5]	tolerability in LNCaP cells ([6]; 5 days of treatment at 10 and 20 μM)	effect on DHT-treated cell count ([6]; 5 days, 10 and 20 μM, 0.1 nM DHT)	effect on CPA partial agonist activity (secreted PSA) ([7]; 10 μM, androgen-deprived LNCaP)	effect on DHT-induced PSA secretion ([7]; LNCaP, ELISA)	agonist activity (PSA without hormone stimulation) ([7]; androgen-deprived LNCaP, tested concentrations)
CC(=O)O[C@]1(C(C)=O)CC[C@H]2[C@@H]3C=C(Cl)C4=CC(=O)[C@@H]5C[C@@H]5[C@]4(C)[C@H]3CC[C@@]21C [CPA, cyproterone acetate, reference compound]	minor effect	–	–	–	–	–	–	–	–	–
O=C(N/N=C/c1cc(Br)ccc1O)c1cc2ccccc2cc1O [Compound 4]	–	50 to 60%	50 to 60%	50 to 60%	approximately 2 fold	–	–	–	–	–
COc1cc(/C=N/NC(=O)c2cc3c(ccc4ccccc43)o2)cc(OC)c1O [Compound 5]	–	–	–	–	comparable affinity	well-tolerated	specific reduction in DHT-treated cell count	antagonize CPA partial agonist activity	reduce DHT-induced PSA secretion in a dose–response fashion	no detectable agonist or partial agonist activity
